# FN deposit inh: fibronectin deposition inhibition. actives 0.086% (n = 350,000). AID 743247. inhibition, % at 12.6 µM. AH1F fibroblasts, Alexa488-fibronectin deposition fluorescence, overnight;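 active means mean inhibition across replicates of 30% or more, regardless of how many single replicates reach that level; inconclusive means mean under 30% yet at least half of replicates reach 30%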;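 further: positive control wells lacked labelled fibronectin entirely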
#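 Assay system: AH1F fibroblasts / Quantity: 10000 cells per well / Medium: DMEM plus 2% serum, read in PBS / Reagent: labelled fibronectin 24 nM / Dosing: single dose, pinned / Times: 1 h cell attachment, overnight exposure to compound and label / Signal: fluorescence, ex 485 nm, em 525 nm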
# ARNT TACC3 PPI: ARNT/TACC3 interaction disruption | Q9Y6A5 | AlphaScreen His-ARNT PAS-B/GST-TACC3 binding, luminescence; TACC3 fragment carries E629A point mutation | inhibition, % at 9.99 µM | actives 0.66% (n = 390,000) | AID 623870;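 active means mean inhibition of replicates at least 50% and at least half of replicates each reaching 50%; inconclusive means half or more replicates reach 50% but mean below 50%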;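 further: 0% = complete ARNT plus TACC3 wells and 100% = ARNT alone without TACC3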
# FGF22 binding: shifts melting point of recombinant human FGF22 | Q9HCT0 | recombinant FGF22 thermal shift, SYPRO orange fluorescence; percent of sucrose octasulfate shift, DMSO zero | activity (Tm shift, normalised), % at 9.99 µM | actives 1.5% (n = 340,000);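 active means mean Tm shift, scaled 0 neutral to 100 positive control, at about 1.3% or above, every replicate too, limit read from the data; inconclusive means no clear call, values can overlap the other calls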
# Target sequence (Q9HCT0 whole entry, looked up): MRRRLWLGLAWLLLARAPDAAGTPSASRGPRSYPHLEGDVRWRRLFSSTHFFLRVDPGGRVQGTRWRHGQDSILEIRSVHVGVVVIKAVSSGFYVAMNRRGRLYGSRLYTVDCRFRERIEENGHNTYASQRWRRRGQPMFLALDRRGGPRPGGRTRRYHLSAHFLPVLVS
# DENV2 CPE: inhibitors of DENV2 cytopathic effect; DENV2-infected cells, cytopathic effect rescue, plate reader; CPE inhibition, % at 9.99 µM; actives 1.7% (n = 350,000); AID 651640; in the data active means CPE inhibition above about 20%, passing the limit was not always enough; inconclusive means no clear call, values can overlap the other calls; tested in BHK-21 cells;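 further: 0% = median of neutral control wells and 100% = median of positive control wells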
# SIRT5 block: inhibitors of human sirtuin-5 desuccinylase | Q9NXA8 | Purified SirT5, succinyl-peptide AMC, trypsin-coupled fluorescence | inhibition, % at 15 µM | actives 1.1% (n = 330,000) | AID 652115; in the data active means inhibition above about 15%; inconclusive means no clear call, values can overlap the other calls
# Target sequence (Q9NXA8 whole entry, looked up): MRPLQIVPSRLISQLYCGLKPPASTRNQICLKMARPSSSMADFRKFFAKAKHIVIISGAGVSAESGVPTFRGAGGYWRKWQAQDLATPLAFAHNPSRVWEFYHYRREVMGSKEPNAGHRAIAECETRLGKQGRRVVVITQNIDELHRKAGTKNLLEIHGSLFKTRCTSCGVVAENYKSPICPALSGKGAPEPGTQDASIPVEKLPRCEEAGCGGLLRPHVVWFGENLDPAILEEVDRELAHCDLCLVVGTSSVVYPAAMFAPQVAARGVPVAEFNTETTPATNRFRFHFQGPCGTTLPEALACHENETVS
# Xi reactivation: reactivates the inactive X chromosome in mouse fibroblasts; XiGFP mouse fibroblasts, % GFP-positive cells imaging, 3 d; cells co-treated with 5-aza-dC sensitizer; scaled so ellipticine positive control = 100%; activation, % at 7.58 µM; actives 0.055% (n = 360,000); AID 743238;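 active means mean normalized replicate activation at least 10% and every replicate at or above 10%; inconclusive means only one of the two criteria met; inactive means mean below 10% and not all replicates reach 10%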;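 further: 0% = median of on-plate neutral control wells and 100% = ellipticine 6 µM median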
#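 System: SV40-immortalized XiGFP fibroblast cells, line 68-5-11 / Incubation: 3-day compound exposure, then 15 min fixation at room temperature / Compound: single concentration per compound, delivered by pin transfer / Buffer or medium: DMEM plus 5-aza-dC sensitizer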
# Active calls of the source: *; ? = inconclusive; . = no result shown; ! = a repeat was not active. This is a sample that favours compounds with a hit; in the whole collection about 3.8% have one here.
SMILES,FN deposit inh,ARNT TACC3 PPI,FGF22 binding,DENV2 CPE,SIRT5 block,Xi reactivation
C[C@H]1CN([C@@H](C)CO)S(=O)(=O)c2ccc(C3=CCCC3)cc2O[C@H]1CN(C)Cc1ccccc1,.,-10,0,-3,11,-1
O=C(NCc1cccs1)c1cccc(Nc2nc3ccc(Br)cc3[nH]2)c1,-8,0,1,22*,.,0
Cc1noc(C)c1NC(=O)N(C)C[C@@H]1Oc2ccc(NC(=O)NC3CCCCC3)cc2CC(=O)N([C@H](C)CO)C[C@H]1C,.,8,0,32*,0,-1
COc1ccc2c3c(n(C)c2c1)[C@@H](CO)N(S(C)(=O)=O)CC31CCN(CC2CCCC2)CC1,.,.,0,56*,4,0
Cc1noc(C)c1NC(=O)Nc1cccc2c1O[C@@H](CN(C)Cc1ccc(C(=O)Nc3ccccc3N)cc1)[C@H](C)CN([C@@H](C)CO)C2=O,12,.,0,-15,.,0
CN(C)c1nc(-c2ccccc2)nc(-c2ccc(Cl)cc2)c1C#N,.,-3,.,.,.,.
C[C@@H]1CN(C)C(=O)Cc2cc(N)ccc2O[C@H]1CN(C)S(C)(=O)=O,2,.,.,.,.,0
CC(=O)N(C)C[C@@H]1Oc2ccc(N)cc2C(=O)N(C)C[C@H]1C,-2,.,.,.,.,0
O=C(C[C@H]1CC[C@H]2[C@@H](COC[C@H](O)CN2C(=O)Nc2ccc(F)cc2)O1)NC1Cc2ccccc2C1,-2,4,0,43*,3,0
CC(C)(C)c1nnc(N/N=C/c2ccccc2)n(N)c1=O,-2,21,.,.,.,0
C[C@H]1O[C@H](O[C@H]2[C@H](O[C@@H]3CC[C@@]4(C)C(CC[C@]5(C)C4CC=C4[C@@H]6CC(C)(C)CC[C@]6(C(=O)O[C@@H]6O[C@H](CO)[C@@H](O)[C@H](O)[C@H]6O)CC[C@]45C)C3(C)C)O[C@H](C(=O)O)[C@@H](O)[C@@H]2O)[C@@H](O)[C@@H](O)[C@@H]1O (some centres undefined),.,-25,0,109*,.,.
C[C@@H]1CCCCO[C@@H](CN(C)C(=O)c2ccccc2)[C@@H](C)CN([C@H](C)CO)C(=O)c2cc(NC(=O)CCC(F)(F)F)ccc2O1,1,-3,0,93*,1,0
CO[C@H]1CN(C)C(=O)c2ccc(NC(=O)C3CC3)cc2OC[C@@H](C)N(C(=O)c2ccccc2F)C[C@H]1C,-2,-1,0,-8,18*,0
COC(=O)c1ccc2nc(-c3ccc(C)cc3)c(Cc3ccccc3)n2c1,0,.,0,-5,24*,0
COc1ccc(S(=O)(=O)Nc2ccc3c(c2)C(=O)N([C@@H](C)CO)C[C@H](C)[C@H](CN(C)S(=O)(=O)c2ccc(F)cc2)O3)cc1,-5,-5,1,31*!,4,0
COc1ccc(NC(=O)Nc2ccc3c(c2)C(=O)N([C@@H](C)CO)C[C@@H](C)[C@@H](CN(C)C(=O)C2CCCCC2)OCCCC[C@H](C)O3)cc1,.,-14,-1,-17,1,0
O=C(C[C@@H]1C=C[C@H](NC(=O)Nc2ccc3c(c2)OCO3)[C@H](CO)O1)NCc1ccc2c(c1)OCO2,.,10,0,5,-2,0
CS(=O)(=O)c1ccc2nc(NC(=O)c3cc(-c4ccccc4)nn3-c3ccccc3)sc2c1,4,-3,43*,-7,-2,0
COC(=O)[C@@H](Cc1ccccc1)NC(=O)CC[C@H]1O[C@@H](n2cc(C)c(=O)[nH]c2=O)C[C@@H]1O,.,-4,0,14,-1,0
O=C1N(CCS(=O)(=O)c2ccccc2)Cc2ccccc2C[C@@]12COC(c1ccc(OCCCO)cc1)=N2,.,-4,0,-5,7,.
CCN(Cc1ccccc1)c1ccccc1,.,.,0,37*,.,.
O=C1c2cc(O)cc(O)c2C(=O)c2c1cc(O)c([C@@H](CO)CCO)c2O,.,46*,1,-15,5,.
O=C(c1ccccn1)N1C[C@H]2[C@@H](c3ccccc31)[C@@H](CO)N2C(=O)Cc1ccccc1,.,29,0,2,-5,0
CCOc1ccc(/C=N/NC(=O)c2nnn(-c3nonc3N)c2-c2ccc(OCC)cc2)cc1,3,-9,1,-1,0,0
COc1cccc(NC(=O)C[C@H]2CC[C@@H]3[C@H](COc4ccc(NC(=O)C5CCCC5)cc4C(=O)N3C)O2)c1,-18,.,.,.,.,0
SMILES,FN deposit inh,ARNT TACC3 PPI,FGF22 binding,DENV2 CPE,SIRT5 block,Xi reactivation
C[C@@H]1CCCCO[C@H](CN(C)C(=O)Nc2ccccc2)[C@@H](C)CN([C@H](C)CO)C(=O)c2cc(NS(=O)(=O)c3ccccc3)ccc2O1,-11,-12,-1,-4,-2,0
C[C@@H]1CN([C@H](C)CO)C(=O)Cc2cc(NC(=O)Nc3ccccc3)ccc2O[C@@H]1CN(C)Cc1ccc(Oc2ccccc2)cc1,.,-1,0,-22,11,0
COc1ccc(/C=C/C(=O)NC(=S)Nc2ccccc2)cc1OC,1,-2,0,3,-8,0
Cc1ccc(S(=O)(=O)Nc2ccc3c(c2)CC(=O)N([C@H](C)CO)C[C@@H](C)[C@H](CN(C)Cc2ccc(Oc4ccccc4)cc2)O3)cc1,.,1,0,59*,1,0
C[C@H](CO)N1C[C@H](C)[C@@H](CN(C)C(=O)CCCN(C)C)OCCCC[C@H](C)Oc2ccc(NS(=O)(=O)c3ccccc3)cc2C1=O,3,-16,0,1,-3,4
Cc1cc(=O)[nH]c(SCc2cccc3ccccc23)n1,3,-15,0,-1,-5,0
O=c1c(Oc2ccccc2F)coc2cc(OCc3cnn(-c4ccccc4)c3)ccc12,-2,2,43*,-10,-1,0
N=C1/C(=C/c2ccc(-c3cccc(C(=O)O)c3)o2)C(=O)N=C2SC(CC(=O)N3CCOCC3)=NN12,5,.,0,8,22*,0
COc1ccccc1NC(=O)N1C[C@@H]2N[C@H](C1)C2c1ccc(-c2ccc(C#N)cc2)cc1 (some centres undefined),4,.,.,-3,1,0
CN(C)CCN1CCN(C(c2ccnc3ccccc23)c2nnnn2-c2ccc3c(c2)OCCO3)CC1 (centres undefined),1,.,0,22*,-9,0
C[C@H](CO)N1C[C@H](C)[C@H](CN(C)Cc2ccc(C(=O)O)cc2)OCCCC[C@H](C)Oc2ccc(NC(=O)CCC(F)(F)F)cc2C1=O,.,-8,0,6,0,0
Cc1onc(-c2ccccc2)c1C(=O)c1c[nH]c(C(=O)NCc2ccccn2)c1,-8,2,0,-1,19*,0
CCOc1ccc(/C=C2/SC(=S)N(C(C(=O)O)c3ccccc3)C2=O)cc1OCC (centres undefined),.,0,7.5*,0,10,0
